Test results published in ChEMBL document CHEMBL4376859, “Prodrugs for nitroreductase-based cancer therapy-3: Antitumor activity of the novel dinitroaniline prodrugs/Ssap-NtrB enzyme suicide gene system: Synthesis, in vitro and in silico evaluation in prostate cancer” (Eur J Med Chem, 2020).
pIC50, pKi: −log10 of the molar value. Activity calls are given as the source filed them. The calls are words filed in the database; no cut-off is given here.

Experiments:
Hep 3B2 [1] = test: Cytotoxicity against human Hep3B cells assessed as cell viability after 24 hrs by MTT assay; assay type: functional, cell-based
In short: (§1)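 Hep3B hepatoma, PC-3 prostate cancer and HUVEC (healthy control) cells were exposed to nitro compounds at 150, 75, 38, 19 and 9 µM for 24 h and 48 h. Viability was read by MTT assay, and IC50 values were derived from the growth inhibition curves.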

Hep 3B2 [2] = test: Cytotoxicity against human Hep3B cells assessed as cell viability after 48 hrs by MTT assay; assay type: functional, cell-based; in short: as §1
PC-3 [3] = test: Cytotoxicity against human PC3 cells assessed as cell viability after 24 hrs by MTT assay; assay type: functional, cell-based; conditions: pc-3; in short: as §1
PC-3 [4] = test: Cytotoxicity against human PC3 cells assessed as cell viability after 48 hrs by MTT assay; assay type: functional, cell-based; in short: as §1
HUVEC [5] = test: Cytotoxicity against human HUVEC cells assessed as cell viability after 24 hrs by MTT assay; assay type: cell-based; in short: as §1
HUVEC [6] = test: Cytotoxicity against human HUVEC cells assessed as cell viability after 48 hrs by MTT assay; assay type: cell-based; in short: as §1
Putative nitroreductase [7] = target: T1, Putative nitroreductase (Staphylococcus saprophyticus subsp. saprophyticus (strain ATCC 15305 / DSM20229 / NCIMB 8711 / NCTC 7292 / S-41), UniProt Q4A0P1); test: Substrate activity at Staphylococcus saprophyticus nitroreductase expressed in Escherichia coli BL21 (DE3) assessed as retention time by HPLC analysis; assay type: ADME
T1 sequence (Q4A0P1 whole entry): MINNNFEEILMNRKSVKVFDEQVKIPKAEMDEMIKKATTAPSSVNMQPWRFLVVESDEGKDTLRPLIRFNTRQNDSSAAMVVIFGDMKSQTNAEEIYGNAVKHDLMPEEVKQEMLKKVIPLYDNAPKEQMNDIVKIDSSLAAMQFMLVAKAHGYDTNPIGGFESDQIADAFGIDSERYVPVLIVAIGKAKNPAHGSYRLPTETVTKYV

PC-3 [8] = test: Cytotoxicity against human PC3 cells assessed as cell viability at 9 to 150 uM after 24 hrs by MTT assay relative to control; assay type: functional; in short: as §1
PC-3 [9] = test: Cytotoxicity against human PC3 cells assessed as cell viability at 9 to 150 uM after 48 hrs by MTT assay relative to control; assay type: functional; in short: as §1
[10] = Cytotoxicity against human HUVEC cells assessed as cell viability at 9 to 150 uM after 24 hrs by MTT assay relative to control; assay type: cell-based; conditions: read-out: Activity; in short: as §1
[11] = Cytotoxicity against human HUVEC cells assessed as cell viability at 9 to 150 uM after 48 hrs by MTT assay relative to control; assay type: cell-based; conditions: read-out: Activity; in short: as §1
PC-3 [12] = test: Cytotoxicity against human PC3 cells assessed as reduction in cell viability after 48 hrs by SRB assay; assay type: functional, cell-based
In short: (§2)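 Compounds were reduced outside the cells by purified His-tag (Ni column) Ssap-NtrB. The reaction mix held 600 µM NADH and compound (150, 39, 9 µM, or 180, 18, 1.8 nM) and was applied to PC-3 cells. Controls were compound alone in 25 mM Tris/HCl pH 7.5, and enzyme alone at 31 µg/mL. After 48 h, SRB absorbance was read at 492 nm and converted to % viability.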

Putative nitroreductase [13] = target: T1, Putative nitroreductase; test: Substrate activity at Staphylococcus saprophyticus nitroreductase NtrB assessed as Kcat/Km using NADPH as cofactor in Tris-Cl buffer at pH 7.5 by HPLC analysis relative to CB1954/NfsB; assay type: ADME
PC-3 [14] = test: Cytotoxicity against human PC3 cells […] Staphylococcus saprophyticus nitroreductase NtrB assessed as reduction in cell viability in presence of NADH as cofactor after 48 hrs by SRB assay; assay type: functional, cell-based; conditions: PC-3, 48 h; in short: as §2
Hep 3B2 [15] = test: Cytotoxicity against human Hep3B cells assessed as cell viability at 9 to 150 uM after 24 hrs by MTT assay relative to control; assay type: functional; in short: as §1
Hep 3B2 [16] = test: Cytotoxicity against human Hep3B cells assessed as cell viability at 9 to 150 uM after 48 hrs by MTT assay relative to control; assay type: functional; in short: as §1
Putative nitroreductase [17] = target: T1, Putative nitroreductase; test: Substrate activity at Staphylococcus saprophyticus nitroreductase NtrB assessed as enzyme specific activity using NADH as cofactor in Tris-Cl buffer at pH 7.5 by HPLC analysis; assay type: ADME
[18] = Substrate activity at Escherichia coli nitroreductase nfsA assessed as Kcat using NADPH as cofactor in Tris-Cl buffer at pH 7.5 by spectrophotometric method; assay type: ADME
[19] = target: T2, Oxygen-insensitive NAD(P)H nitroreductase (Escherichia coli K-12, UniProt P38489); test: Substrate activity at Escherichia coli nitroreductase nfsB assessed as Kcat using NADH as cofactor in Tris-Cl buffer at pH 7.5 by spectrophotometric method; assay type: ADME
T2 sequence (P38489 whole entry): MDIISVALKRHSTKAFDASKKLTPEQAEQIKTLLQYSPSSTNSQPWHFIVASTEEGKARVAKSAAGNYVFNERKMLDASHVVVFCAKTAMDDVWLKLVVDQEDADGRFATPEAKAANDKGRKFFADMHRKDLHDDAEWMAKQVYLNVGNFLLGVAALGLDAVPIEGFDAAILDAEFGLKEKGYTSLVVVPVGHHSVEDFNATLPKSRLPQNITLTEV

Putative nitroreductase [20] = target: T1, Putative nitroreductase; test: Substrate activity at Staphylococcus saprophyticus nitroreductase NtrB assessed as Kcat using NADPH as cofactor in Tris-Cl buffer at pH 7.5 incubated for 30 mins by HPLC analysis; assay type: ADME; conditions: pH 7.5, 0.5 h
nitroreductase nfsA = test: Substrate activity at Escherichia coli nitroreductase nfsA assessed as Km using NADPH as cofactor in Tris-Cl buffer at pH 7.5 by spectrophotometry based Michaelis-Menten plot analysis; assay type: ADME; conditions: Escherichia coli nitroreductase nfsA enzyme
[21] = target: T2, Oxygen-insensitive NAD(P)H nitroreductase; test: Substrate activity at Escherichia coli nitroreductase nfsB assessed as Km using NADH as cofactor in Tris-Cl buffer at pH 7.5 by spectrophotometric method based Michaelis-Menten plot analysis; assay type: ADME
Putative nitroreductase [22] = target: T1, Putative nitroreductase; test: Substrate activity at Staphylococcus saprophyticus nitroreductase NtrB assessed as Km using NADPH as cofactor in Tris-Cl buffer at pH 7.5 incubated for 30 mins by HPLC analysis; assay type: ADME; conditions: pH 7.5, 0.5 h
[23] = Substrate activity at Escherichia coli nitroreductase nfsA assessed as ratio of Kcat/Km using NADPH as cofactor in Tris-Cl buffer at pH 7.5 by spectrophotometry based Michaelis-Menten plot analysis; assay type: ADME
[24] = target: T2, Oxygen-insensitive NAD(P)H nitroreductase; test: Substrate activity at Escherichia coli nitroreductase nfsB assessed as ratio of Kcat/Km using NADH as cofactor in Tris-Cl buffer at pH 7.5 by spectrophotometric method based Michaelis-Menten plot analysis; assay type: ADME
Putative nitroreductase [25] = target: T1, Putative nitroreductase; test: Substrate activity at Staphylococcus saprophyticus nitroreductase NtrB assessed as ratio of Kcat/Km using NADPH as cofactor in Tris-Cl buffer at pH 7.5 incubated for 30 mins by HPLC analysis; assay type: ADME; conditions: pH 7.5, 0.5 h
[26] = target: T2, Oxygen-insensitive NAD(P)H nitroreductase; test: Substrate activity at Escherichia coli nitroreductase nfsB assessed as ratio of Kcat/Km using NADH as cofactor in Tris-Cl buffer at pH 7.5 by spectrophotometric method based Michaelis-Menten plot analysis relative to CB1954/NfsB; assay type: ADME
Putative nitroreductase [27] = target: T1, Putative nitroreductase; test: Substrate activity at Staphylococcus saprophyticus nitroreductase NtrB assessed as ratio of Kcat/Km using NADPH as cofactor in Tris-Cl buffer at pH 7.5 incubated for 30 mins by HPLC analysis relative to CB1954/NfsB; assay type: ADME; conditions: pH 7.5, 0.5 h
Nitroreductase = target: T3, Nitroreductase (Bacillus amyloliquefaciens, UniProt Q8VSR5); test: Substrate activity at Bacillus amyloliquefaciens nitroreductase ywrO assessed as ratio of Kcat/Km using NADPH as cofactor in sodium phosphate buffer at pH 7.5 by HPLC analysis relative to CB1954/NfsB; assay type: ADME
T3 sequence (Q8VSR5 whole entry): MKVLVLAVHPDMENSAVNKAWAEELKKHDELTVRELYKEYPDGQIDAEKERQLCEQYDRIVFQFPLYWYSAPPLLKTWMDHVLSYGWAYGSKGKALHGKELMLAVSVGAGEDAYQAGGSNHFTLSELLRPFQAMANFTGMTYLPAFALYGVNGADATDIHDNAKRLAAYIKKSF

Putative nitroreductase [28] = target: T1, Putative nitroreductase; test: Binding affinity to Staphylococcus saprophyticus nitroreductase NtrB
[29] = Substrate activity at Escherichia coli nitroreductase nfsA assessed as ratio of Kcat/Km using NADPH as cofactor in Tris-Cl buffer at pH 7.5 by spectrophotometric method based Michaelis-Menten plot analysis relative to CB1954/NfsB

SMILES | pIC50 (Hep 3B2 [2]) | IC50 (PC-3 [4]) | Retention_time (Putative nitroreductase [7]) [min] | Activity (PC-3 [8]) | Activity (PC-3 [9]) [%] | viability at 24 h, up to 150 µM [10] [%] | viability at 48 h, up to 150 µM [11] [%] | Activity (PC-3 [12]) | pIC50 (PC-3 [14]) | Activity (Hep 3B2 [15]) | Activity (Hep 3B2 [16]) | also measured
O=[N+]([O-])c1ccc(Nc2ccccc2)c([N+](=O)[O-])c1 | 3.82 | Not Active | 18.41 | >80% | >80 | > 80 | > 80 | inactive |  |  |  | pIC50 (Hep 3B2 [1]): 4.07; IC50 (PC-3 [3]): Not Active; Activity (HUVEC [5]; human, huvec): Non-Toxic; Activity (HUVEC [6]; human, huvec): Non-Toxic
O=[N+]([O-])c1ccc(Nc2ccc3ccccc3c2)c([N+](=O)[O-])c1 |  |  | 20.13 | 51 - 80% | >80 | > 80 | > 80 | inactive | 5.29 | 51 - 80% | 51 - 80% | fold change (FC) (Putative nitroreductase [13]): 1.48
O=[N+]([O-])c1cc([N+](=O)[O-])c(Nc2ccc(O)cc2)cc1Nc1ccc(O)cc1 | 4.84 | Not Active | 21.2 | >80% |  |  |  |  |  | 51 - 80% |  | pIC50 (HUVEC [5]; Homo sapiens, HUVEC): 4.18; pIC50 (HUVEC [6]; Homo sapiens, HUVEC): 3.82; Activity (Putative nitroreductase [17]): 1.61 U/mg
NC(=O)c1cc(N2CC2)c([N+](=O)[O-])cc1[N+](=O)[O-] [TRETAZICAR] |  |  |  | >80% | >80 | > 80 | > 80 | inactive | 8.75 | >80% | >80% | Kcat [18]: 16 s⁻¹; Kcat [19]: 62 s⁻¹; Kcat (Putative nitroreductase [20]): 2.26 s⁻¹; Km (nitroreductase nfsA): 220 µM; Km [21]: 11000 µM; Km (Putative nitroreductase [22]): 1070 µM; Kcat/Km [23]: 73000 M⁻¹ s⁻¹; Kcat/Km [24]: 5600 M⁻¹ s⁻¹; Kcat/Km (Putative nitroreductase [25]): 2120 M⁻¹ s⁻¹; fold change (FC) [26]: 1; fold change (FC) (Putative nitroreductase [27]): 0.38; fold change (FC) (Nitroreductase): 2.37; pKi (Putative nitroreductase [28]): 5.22; fold change (FC) [29]: 13.04
